HSP90 inh: inhibitors of HSP90 luciferase refolding in rabbit reticulocyte lysate; luciferase refolding luminescence, 3 h; inhibition, % at 5.6 µM; 0.91% of 290,000 active; AID 1789;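 active = inhibition above the screen-wide mean plus 3 SD, computed separately per campaign, cut at about 16% in these data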;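 also: 0% = DMSO wells and 100% = 60 µM geldanamycin wells; inhibitors lower the luminescence because luciferase stays unfolded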
HKDC1 inhibitor: inhibitors of human hexokinase HKDC1. Q2TB90. 0.16% of 340,000 active. recombinant HKDC1, G6PDH/diaphorase resazurin coupled fluorescence. inhibition, % at 20 µM. AID 493160;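 active = inhibition above about 35% when tested at 20 µM, limit read from the data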;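 also: plate controls were DMSO wells with enzyme for no effect and DMSO wells lacking enzyme for full effect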
Target sequence (Q2TB90 whole entry, looked up): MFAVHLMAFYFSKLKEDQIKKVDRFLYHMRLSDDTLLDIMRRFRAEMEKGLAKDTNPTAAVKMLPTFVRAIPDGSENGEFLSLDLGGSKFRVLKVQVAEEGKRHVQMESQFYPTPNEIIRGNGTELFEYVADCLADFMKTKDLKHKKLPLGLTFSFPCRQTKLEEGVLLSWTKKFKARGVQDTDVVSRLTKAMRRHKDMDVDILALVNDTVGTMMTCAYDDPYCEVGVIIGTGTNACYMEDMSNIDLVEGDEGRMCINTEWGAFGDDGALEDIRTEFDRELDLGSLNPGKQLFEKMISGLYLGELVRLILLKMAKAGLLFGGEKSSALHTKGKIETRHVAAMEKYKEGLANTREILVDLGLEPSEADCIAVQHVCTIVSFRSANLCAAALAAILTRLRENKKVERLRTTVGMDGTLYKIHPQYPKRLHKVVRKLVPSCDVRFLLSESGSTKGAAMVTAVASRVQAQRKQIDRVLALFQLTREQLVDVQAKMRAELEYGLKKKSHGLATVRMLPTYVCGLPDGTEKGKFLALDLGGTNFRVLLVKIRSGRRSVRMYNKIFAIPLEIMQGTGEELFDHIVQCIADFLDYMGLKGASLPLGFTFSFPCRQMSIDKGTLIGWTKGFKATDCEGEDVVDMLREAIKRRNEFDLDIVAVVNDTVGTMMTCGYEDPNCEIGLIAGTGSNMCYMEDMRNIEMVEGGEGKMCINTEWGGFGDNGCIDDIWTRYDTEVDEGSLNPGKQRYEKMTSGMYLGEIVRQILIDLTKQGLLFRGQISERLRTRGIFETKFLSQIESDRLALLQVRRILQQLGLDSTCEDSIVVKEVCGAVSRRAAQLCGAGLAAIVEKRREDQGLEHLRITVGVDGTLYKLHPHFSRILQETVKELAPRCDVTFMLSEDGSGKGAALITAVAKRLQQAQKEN
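Test system: HK5 enzyme. Quantity: 5 µg/mL HK5 final. Reagent: glucose and ATP substrates. Schedule: 90 min reaction incubation at room temperature, dark. Technique: resazurin-to-resorufin fluorescence via G6PDH and diaphorase coupling, 525/613 nm. Control set: DMSO wells with and without enzyme mix.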
HSF1 inhib: HSF1 inhibition; NIH3T3-HGL HSE-luciferase, MG132-induced, luminescence 8 h; active compounds read low; activity change, negative = inhibition, % at 7.5 µM (by protocol); 0.77% of 300,000 active;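 active = more than half of replicate wells show activity change below -50%, luminescence cut by over half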;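 also: luciferase reports HSF-1 transcriptional activity via heat shock element; 0% = median of DMSO wells and -100% = zero luminescence signal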
HSF-1 act: increases HSF-1 driven luciferase reporter signal | NIH3T3-HGL HSF-1 luciferase reporter, MG132, 8 h; 100% = twice DMSO control signal | activation, % at 9 µM | 1.7% of 300,000 active;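 active = mean replicate activation of at least 50% with a set share of replicates each reaching 50%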;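 also: 0% = median of the neutral control wells and 100% = twice that signal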
Hsp70 act: switches on Hsp70 transcription; HeLa Hsp70 promoter luciferase reporter, luminescence; scaled: vehicle 0, proteasome-inhibitor control 100%; activation, % at 10 µM; AID 1203; 0.04% of 200,000 active;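 active = activation above the mean across all tested compounds plus 3 SD, cutoff set per campaign, cut at about 5.5% in these data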;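 also: 100% = MG132 at 30 µM as the positive control and 0% = DMSO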
TbHK1 inh: T. brucei hexokinase 1 inhibition | 0.11% of 220,000 active | AID 1430 | inhibition, % at 10 µM | recombinant TbHK1, G6PDH-coupled NADH A340;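 active = inhibition of 50% or more in the single-dose primary screen; inactive = inhibition below 50%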
G6PDH ctr: inhibits Leuconostoc G6PDH, counter-screen for TbHK1 inhibitors | purified G6PDH, NADH absorbance, 1 h | inhibition, % at 10 µM | shares compounds with TbHK1 inh | 7% of 210 active;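 active = at least 50% inhibition in the glucose-6-phosphate dehydrogenase coupled counterscreen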
TbHK1 rescreen: confirmation of Trypanosoma brucei hexokinase 1 inhibitors; shares compounds with TbHK1 inh; recombinant TbHK1, G6PDH-coupled NADH A340 absorbance; inhibition, % at 10 µM; 10% of 210 active; AID 2560;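 active = inhibition of at least 50% in both of the two screening runs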;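 also: 0% and 100% set by the maximum and minimum signal control wells on each plate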
HSP90 inh confirm: confirmation of HSP90 inhibitors. inhibition, % at 5.9 µM. shares compounds with HSP90 inh. 64% of 2,300 active. rabbit reticulocyte lysate, luciferase refolding luminescence, 3 h; in the data active = inhibition above about 18%;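 also: 0% = vehicle wells and 100% = reference inhibitor wells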
FLuc counter: firefly luciferase inhibition, HSP90 counter-screen. shares compounds with HSP90 inh. purified native firefly luciferase, luminescence. inhibition, % at 5.9 µM. 48% of 2,300 active;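 active = inhibition above the mean inhibition of all tested sample wells plus 3 SD, cut at about 10% in these data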;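 also: 0% = DMSO with luciferase and 100% = wells lacking luciferase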
The depositor's hits bear a star; x = no result given. Compounds with a hit are over-represented: about 3.1% of the library has one in this group of screens.

SMILES	HSP90 inh	HKDC1 inhibitor	HSF1 inhib	HSF-1 act	Hsp70 act	TbHK1 inh	G6PDH ctr	TbHK1 rescreen	others
Cc1ccc(CNC(=O)C2CNc3cc(C)ccc3O2)cc1 (configuration not stated)	5	-6	15	30	1	58*	-7	16
C=CCn1c(SCC(=O)NCC(=O)OCC)nnc1-c1ccccn1	1	7	-4	3	0	50*	3	1
COc1ccc(-n2nnnc2SCC(=O)Nc2ccccc2F)cc1	0	-6	-2	2	x	x	x	x
c1ccc(Nc2ccccn2)nc1	25*	-6	x	x	x	-12	x	x	HSP90 inh confirm=1;FLuc counter=-2
N=c1c2c(ncn1Cc1ccco1)Oc1cc(O)ccc1C2c1ccccc1 (configuration not stated)	8	5	3	-6	x	-2	x	x
CCOc1ccc(NC(=O)C(C)C(Cc2ccc(C)cc2)C(=O)O)cc1 (configuration not stated)	0	-2	-8	-15	x	x	x	x
O=c1nc(N/N=C/c2c[nH]c3ccccc23)cn[nH]1	27*	-3	10	21	x	-50	x	x	HSP90 inh confirm=30*;FLuc counter=14*
CCOC(=O)c1c(C)[nH]c(C(=O)COC(=O)CSC)c1C	-1	-5	16	26	0	2	x	x
CCN(CC)c1ccc2cc(-c3nc4ccccc4[nH]3)c(=O)oc2c1	35*	7	-33	-42	0	68*	111*	84*	HSP90 inh confirm=68*;FLuc counter=67*
O=C(NC(=S)NNS(=O)(=O)c1ccccc1)c1ccc([N+](=O)[O-])cc1	-5	-28	9	7	0	76*	-33	1
Cc1ccc(O)c(C=Nc2cc(C)ccc2O)c1	0	-5	-5	5	0	0	x	x
CCC(=O)Nc1ccc(SC#N)cc1C	0	-7	-5	-10	2	-3	x	x
COc1ccc2c(/C=N/Nc3ccc(C(=O)O)cc3)c[nH]c2c1	15	7	-12	-11	x	x	x	x
CSc1cccc(NC(=O)C2CCCN2S(=O)(=O)c2ccc(Br)s2)c1 (configuration not stated)	7	13	-3	5	0	54*	21	14
NC(=S)c1cc2ccc(O)cc2oc1=O	1	-3	-3	-6	0	85*	109*	80*
COc1ccc(OC)c(N/C(C)=C/C(=O)c2ccccc2)c1	-2	3	-27	-31	0	-20	x	x
CCOC(=O)c1ccc(N=Cc2cnc(N)nc2N)cc1	x	0	x	x	x	x	x	x
CC(C)c1[nH]nc2c1C(c1cccnc1)C(C#N)=C(N)O2 (configuration not stated)	-4	-13	7	6	0	52*	-11	4
OCC[C@@H]1C[C@H](O)[C@@H](O)[C@@]2(CCCCO2)O1	x	-3	-1	-6	x	x	x	x
Cc1ccc(CNC(=O)N2CCN(S(=O)(=O)c3ccccc3)CC2)cc1	3	0	1	3	x	x	x	x
Cc1ccc2cc(NC(=O)c3cccc(F)c3)ccc2n1	5	-5	43	36	x	-13	x	x
O=C(NCc1ccncc1)C1CCCN(S(=O)(=O)Cc2ccccc2)C1 (configuration not stated)	-4	-3	9	8	0	8	x	x
CCCCCOC(=O)NCC(O)c1ccccc1 (configuration not stated)	2	-6	12	24	0	53*	-2	3
CCOC(=O)c1sc(NC(=O)CSc2nnnn2-c2ccccc2)nc1C	-2	6	-5	44	-1	-6	x	x
O=C1c2ccccc2NC(c2cccc(O)c2)N1Cc1ccco1 (configuration not stated)	5	-1	7	23	x	-7	x	x
SMILES	HSP90 inh	HKDC1 inhibitor	HSF1 inhib	HSF-1 act	Hsp70 act	TbHK1 inh	G6PDH ctr	TbHK1 rescreen	others
COc1ccc(CCN(C)Cc2ccc(C(=O)Nc3ccccc3)cc2)cc1OC	-1	-1	-7	16	x	x	x	x
CCCCC(=O)NC(=S)NNS(=O)(=O)c1ccccc1	4	-33	-3	19	0	56*	-17	2
COc1cc(/C=N/Nc2cc(C)nc(N)n2)ccc1O	-4	0	4	8	x	x	x	x
O=C(O)c1ccc(N/N=C/c2ccc(-c3ccccc3)cc2)cc1	5	-1	-9	8	0	-18	x	x
Cc1cc2nc3ccc(=[N+](C)C)cc-3sc2cc1N	82*	47*	44	58*	x	66*	126*	77*	HSP90 inh confirm=89*;FLuc counter=38*
CCCCCCCCCCCNC(=O)c1ccoc1C	0	11	-2	-27	0	55*	-31	86*
CCS(=O)(=O)c1ccc(O)c(NC(=O)Nc2ccccc2)c1	6	-7	-1	11	0	50*	-3	2
CC(C)N(C(=O)c1ccc(C(=O)Nc2ccc([N+](=O)[O-])cc2)cc1)C(C)C	3	-6	0	-11	1	56*	4	-2
CCOC(=O)CNC(=O)CSc1nnc(-c2ccco2)n1N	5	-4	10	32	0	51*	1	8
O=C(Nc1ccc(C(=O)NCCCN2CCN(c3ccccc3)CC2)cc1)C1=CSCCO1	0	-5	5	7	x	x	x	x
O=S(=O)(Nc1c(S(=O)(=O)c2ccccc2)c2nc3ccccc3nc2n1C1CCCCC1)c1ccccc1	-1	26	-3	6	0	15	x	x
Cc1n[nH]c(=O)nc1NC(C)c1ccccc1 (configuration not stated)	7	3	-4	-10	0	51*	-2	2
COc1ccc(C(=O)CCC(=O)N2CCN(c3ccc(C)cc3)C(C)C2)cc1 (configuration not stated)	0	-4	-4	-11	x	x	x	x
CCC(=O)N1CCc2cc(S(=O)(=O)CCC(=O)NCCC3=CCCCC3)ccc21	1	-6	-2	-23	0	68*	-10	3
CCNC(=O)NC(=O)CSc1ccc(NC(C)=O)cc1	-3	-1	0	5	0	74*	-7	0

From PubChem BioAssay
